Measurements reported in ChEMBL document CHEMBL1147128, “Development of molecular probes for second-site screening and design of protein tyrosine phosphatase inhibitors” (J Med Chem, 2007).

Tests used:
[1] = Inhibition of Yersinia pestis YopH expressed in Escherichia coli
Summary of the method: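 GST-YopH was purified on glutathione-Sepharose and dialysed into 30 mM Tris, 150 mM NaCl, then with 1 mM DTT. Assayed with pNPP at Km (1 mM), 30°C, 0.15 M Bis-Tris pH 6.0, 1.0 mM DTT, 5% DMSO final. Compound (0.0128–1000 μM) was preincubated 10 min at RT, then reacted 20 min. NaOH quench, A405 with the no-enzyme blank subtracted, IC50 by the hyperbolic fit.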

[2] = biological target: T1, Tyrosine-protein phosphatase non-receptor type 7 (Homo sapiens, UniProt P35236); assay: Inhibition of HePTP
T1 sequence (P35236 whole entry): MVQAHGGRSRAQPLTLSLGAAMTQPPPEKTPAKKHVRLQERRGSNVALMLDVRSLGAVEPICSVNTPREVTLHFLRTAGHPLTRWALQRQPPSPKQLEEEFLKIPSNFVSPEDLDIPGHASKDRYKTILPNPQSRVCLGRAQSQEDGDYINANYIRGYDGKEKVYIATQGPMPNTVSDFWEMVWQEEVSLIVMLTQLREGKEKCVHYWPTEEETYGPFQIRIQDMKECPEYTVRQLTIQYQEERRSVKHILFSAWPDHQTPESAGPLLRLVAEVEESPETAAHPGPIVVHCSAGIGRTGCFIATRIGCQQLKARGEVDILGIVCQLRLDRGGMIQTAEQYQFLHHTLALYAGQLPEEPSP
Summary of the method: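 pNPP was held at its Km of 2.5 mM for HePTP. Assay at 30°C in 0.15 M Bis-Tris pH 6.0 (ionic strength 150 mM, NaCl), 1.0 mM DTT, 5% DMSO final. Compound (0.0128–1000 μM) and enzyme were preincubated 10 min at RT, then reacted 20 min with substrate. NaOH quench, A405 minus the no-enzyme blank. IC50 fit to Vi/V0 = IC50/(IC50+[I]).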

[3] = biological target: T2, Tyrosine-protein phosphatase non-receptor type 1 (Homo sapiens, UniProt P18031); assay: Inhibition of PTP1B
T2 sequence (P18031 whole entry): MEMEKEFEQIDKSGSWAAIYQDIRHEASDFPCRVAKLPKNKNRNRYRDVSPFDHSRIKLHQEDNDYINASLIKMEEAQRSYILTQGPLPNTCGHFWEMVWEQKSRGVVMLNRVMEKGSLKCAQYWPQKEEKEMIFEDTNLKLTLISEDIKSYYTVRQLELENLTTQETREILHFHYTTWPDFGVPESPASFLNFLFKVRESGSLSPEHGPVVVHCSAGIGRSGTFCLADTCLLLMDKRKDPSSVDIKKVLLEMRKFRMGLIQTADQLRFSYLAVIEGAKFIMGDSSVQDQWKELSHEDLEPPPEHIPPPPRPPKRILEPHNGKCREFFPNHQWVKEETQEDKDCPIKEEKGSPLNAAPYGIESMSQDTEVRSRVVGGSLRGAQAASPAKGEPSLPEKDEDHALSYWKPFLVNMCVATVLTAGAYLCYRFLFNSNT
Summary of the method: (§1)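 Hydrolysis of pNPP at its Km (1 mM) was measured at 30°C in 0.15 M Bis-Tris pH 6.0, ionic strength 150 mM with NaCl, 1.0 mM DTT, 5% DMSO final. Enzyme and compound (0.0128–1000 μM, 5-fold steps) were preincubated 10 min at room temperature, then reacted 20 min. The reaction was quenched with 1 M NaOH and read at 405 nm, with the no-enzyme background subtracted. IC50 came from the fit Vi/V0 = IC50/(IC50+[I]).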

[4] = biological target: T3, Tyrosine-protein phosphatase non-receptor type 2 (Homo sapiens, UniProt P17706); assay: Inhibition of TCPTP; summary of the method: as §1
T3 sequence (P17706 whole entry): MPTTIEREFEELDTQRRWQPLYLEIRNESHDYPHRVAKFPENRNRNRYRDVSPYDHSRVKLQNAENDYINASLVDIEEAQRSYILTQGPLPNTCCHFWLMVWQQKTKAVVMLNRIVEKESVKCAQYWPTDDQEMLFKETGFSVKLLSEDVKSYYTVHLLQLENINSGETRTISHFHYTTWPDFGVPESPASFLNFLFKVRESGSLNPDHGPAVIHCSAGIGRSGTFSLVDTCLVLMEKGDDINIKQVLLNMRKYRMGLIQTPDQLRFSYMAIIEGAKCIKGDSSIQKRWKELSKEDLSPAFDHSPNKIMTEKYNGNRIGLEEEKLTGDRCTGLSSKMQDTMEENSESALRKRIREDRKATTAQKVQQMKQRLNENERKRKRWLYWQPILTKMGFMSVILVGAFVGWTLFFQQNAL

[5] = biological target: T4, Receptor-type tyrosine-protein phosphatase C (Homo sapiens, UniProt P08575); assay: Inhibition of CD45; summary of the method: as §1
T4 sequence (P08575 whole entry): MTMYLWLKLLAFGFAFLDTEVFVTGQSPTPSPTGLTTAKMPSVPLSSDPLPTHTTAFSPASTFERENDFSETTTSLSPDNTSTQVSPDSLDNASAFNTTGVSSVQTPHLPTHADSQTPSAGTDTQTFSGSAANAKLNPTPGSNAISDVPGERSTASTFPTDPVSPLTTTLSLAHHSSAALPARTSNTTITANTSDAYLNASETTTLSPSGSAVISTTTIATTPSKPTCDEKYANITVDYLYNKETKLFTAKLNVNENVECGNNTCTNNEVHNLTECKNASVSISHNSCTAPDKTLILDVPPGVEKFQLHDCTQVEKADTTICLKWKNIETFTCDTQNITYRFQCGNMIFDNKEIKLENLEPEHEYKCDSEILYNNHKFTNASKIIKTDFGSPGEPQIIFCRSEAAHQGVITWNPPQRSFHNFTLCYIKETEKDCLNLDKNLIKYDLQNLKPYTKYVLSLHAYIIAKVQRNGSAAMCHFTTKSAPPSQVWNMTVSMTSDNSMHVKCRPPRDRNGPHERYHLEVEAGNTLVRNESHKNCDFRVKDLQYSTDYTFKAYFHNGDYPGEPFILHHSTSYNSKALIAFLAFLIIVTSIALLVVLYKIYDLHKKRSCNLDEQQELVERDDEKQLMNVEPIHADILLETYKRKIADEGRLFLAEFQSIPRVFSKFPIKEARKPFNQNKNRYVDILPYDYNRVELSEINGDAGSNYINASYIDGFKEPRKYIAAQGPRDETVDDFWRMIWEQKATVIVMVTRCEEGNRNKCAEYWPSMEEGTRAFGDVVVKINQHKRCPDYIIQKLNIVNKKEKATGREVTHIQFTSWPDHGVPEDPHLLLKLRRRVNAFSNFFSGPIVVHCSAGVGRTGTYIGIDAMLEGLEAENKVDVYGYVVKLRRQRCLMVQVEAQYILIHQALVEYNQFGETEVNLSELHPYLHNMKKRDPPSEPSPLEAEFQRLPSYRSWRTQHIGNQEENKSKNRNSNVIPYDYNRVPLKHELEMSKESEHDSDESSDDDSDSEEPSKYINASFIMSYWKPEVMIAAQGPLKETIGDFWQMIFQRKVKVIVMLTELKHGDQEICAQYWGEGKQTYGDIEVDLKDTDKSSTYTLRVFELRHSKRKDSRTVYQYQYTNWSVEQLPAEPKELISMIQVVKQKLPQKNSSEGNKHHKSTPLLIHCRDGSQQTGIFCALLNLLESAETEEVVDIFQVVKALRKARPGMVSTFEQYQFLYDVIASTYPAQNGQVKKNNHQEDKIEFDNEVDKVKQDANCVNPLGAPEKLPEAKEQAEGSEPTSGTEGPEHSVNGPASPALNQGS

[6] = biological target: Dual specificity protein phosphatase 3 (Homo sapiens, UniProt P51452); assay: Inhibition of VHR
Chain of Dual specificity protein phosphatase 3 (P51452 whole entry): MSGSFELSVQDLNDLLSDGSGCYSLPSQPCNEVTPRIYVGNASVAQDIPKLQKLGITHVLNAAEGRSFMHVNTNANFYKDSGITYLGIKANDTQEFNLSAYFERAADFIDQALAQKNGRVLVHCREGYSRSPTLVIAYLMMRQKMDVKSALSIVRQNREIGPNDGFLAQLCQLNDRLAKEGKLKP
Summary of the method: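 VHR was assayed with pNPP at its Km of 1.5 mM, at 30°C in 0.15 M Bis-Tris pH 6.0 (150 mM ionic strength, NaCl), 1.0 mM DTT, 5% DMSO final. Eight compound concentrations from 0.0128 to 1000 μM were preincubated 10 min at RT, then reacted 20 min. NaOH quench, read at 405 nm with the enzyme-free blank corrected. IC50 from Vi/V0 = IC50/(IC50+[I]).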

Row | Structure (SMILES) | IC50 [1] [µM] | IC50 [2] [µM] | IC50 [3] [µM] | IC50 [4] [µM] | IC50 [5] [µM] | IC50 [6] [µM]
1 | CC1(C)CC(NC(=O)/C=C/c2ccc(-c3cccc([N+](=O)[O-])c3)o2)CC(C)(C)N1[O] | 46 | 211 | 1000 | 260 | > 1000 | 200
2 | CC1(C)CC(NC(=O)CCCC(=O)Nc2ccc(O)c(C(=O)O)c2)CC(C)(C)N1[O] | 336 | > 1000 | > 1000 | > 1000 | > 1000 | 1000
3 | CC1(C)CC(NCc2ccc(-c3ccc(O)c(C(=O)O)c3)o2)CC(C)(C)N1[O] | 50 | > 1000 | > 1000 | 685 | > 1000 | 241
4 | COC(=O)c1cc(-c2ccc(CNC3CC(C)(C)N([O])C(C)(C)C3)o2)ccc1O | > 1000 | > 1000 | > 1000 | > 1000 | > 1000 | 850
5 | COC(=O)c1cc(NC(=O)CCCC(=O)NC2CC(C)(C)N([O])C(C)(C)C2)ccc1O | > 1000 | > 1000 | > 1000 | > 1000 | > 1000 | > 1000
6 | CC1(C)CC(NC(=O)/C=C/c2ccc(-c3ccc([N+](=O)[O-])cc3)o2)CC(C)(C)N1[O] | 47 | > 1000 | > 1000 | > 1000 | > 1000 | 1000
7 | CC1(C)CC(NC(=O)/C=C/c2ccc(-c3ccc(O)c(C(=O)O)c3)o2)CC(C)(C)N1[O] | 3 | 7.5 | 24 | 14 | 14 | 12
